According to ChEMBL document CHEMBL1795341, “Efficient synthesis, structural characterization and anti-microbial activity of chiral aryl boronate esters of 1,2-O-isopropylidene-α-D-xylofuranose” (2011):
≈ marks a conversion by molar mass, not a printed value.

Legend:
Format in all cases: functional
Bacillus subtilis = test: Antibacterial activity against Bacillus subtilis MTCC 441 by broth microdilution method
Staphylococcus aureus = test: Antibacterial activity against Staphylococcus aureus MTCC 96 by broth microdilution method
[1] = test system: Staphylococcus epidermidis; test: Antibacterial activity against Staphylococcus epidermidis MTCC 2639 by broth microdilution method
Escherichia coli = test: Antibacterial activity against Escherichia coli MTCC 443 by broth microdilution method
Pseudomonas aeruginosa = test: Antibacterial activity against Pseudomonas aeruginosa MTCC 741 by broth microdilution method
Klebsiella pneumoniae = test: Antibacterial activity against Klebsiella pneumoniae MTCC 618 by broth microdilution method
Candida albicans [2] = test: Antifungal activity against Candida albicans MTCC 227 at 100 ug after 48 hrs by agar well diffusion method; conditions: MTCC 227, 48 h, read-out: DIZ
Procedure, shortened: (§1)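 Agar well diffusion on potato dextrose agar; 0.5 ml week-old culture spread over solidified plates, 6 mm wells bored. Compounds dissolved in DMSO at different concentrations and added to wells, with controls. Incubated 27 °C for 48 h; inhibition zone diameter measured in mm; three to four replicates per treatment.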

Candida albicans [3] = test: Antifungal activity against Candida albicans MTCC 227 at 150 ug after 48 hrs by agar well diffusion method; conditions: MTCC 227, 48 h, read-out: DIZ; procedure, shortened: as §1
Diutina rugosa [4] = test: Antifungal activity against Candida rugosa NCIM 3462 at 100 ug after 48 hrs by agar well diffusion method; conditions: NCIM 3462, 48 h, read-out: DIZ; procedure, shortened: as §1
Diutina rugosa [5] = test: Antifungal activity against Candida rugosa NCIM 3462 at 150 ug after 48 hrs by agar well diffusion method; conditions: NCIM 3462, 48 h, read-out: DIZ; procedure, shortened: as §1
Saccharomyces cerevisiae [6] = test: Antifungal activity against Saccharomyces cerevisiae MTCC 36 at 100 ug after 48 hrs by agar well diffusion method; conditions: MTCC 36, 48 h, read-out: DIZ; procedure, shortened: as §1
Saccharomyces cerevisiae [7] = test: Antifungal activity against Saccharomyces cerevisiae MTCC 36 at 150 ug after 48 hrs by agar well diffusion method; conditions: MTCC 36, 48 h, read-out: DIZ; procedure, shortened: as §1
Aspergillus niger [8] = test: Antifungal activity against Aspergillus niger MTCC 282 at 100 ug after 48 hrs by agar well diffusion method; conditions: MTCC 282, 48 h, read-out: DIZ; procedure, shortened: as §1
Aspergillus niger [9] = test: Antifungal activity against Aspergillus niger MTCC 282 at 150 ug after 48 hrs by agar well diffusion method; conditions: MTCC 282, 48 h, read-out: DIZ; procedure, shortened: as §1

| MIC (Bacillus subtilis) [µg/mL] | MIC (Staphylococcus aureus) [µg/mL] | MIC [1] [µg/mL] | MIC (Escherichia coli) [µg/mL] | MIC (Pseudomonas aeruginosa) [µg/mL] | MIC (Klebsiella pneumoniae) [µg/mL] | Structure (SMILES) | zone of inhibition at 100 µg/disc (Candida albicans [2]) [mm] | zone of inhibition at 150 µg/disc (Candida albicans [3]) [mm] | zone of inhibition at 100 µg/disc (Diutina rugosa [4]) [mm] | zone of inhibition at 150 µg/disc (Diutina rugosa [5]) [mm] | zone of inhibition at 100 µg/disc (Saccharomyces cerevisiae [6]) [mm] | zone of inhibition at 150 µg/disc (Saccharomyces cerevisiae [7]) [mm] | zone of inhibition at 100 µg/disc (Aspergillus niger [8]) [mm] | zone of inhibition at 150 µg/disc (Aspergillus niger [9]) [mm] |
| --- | --- | --- | --- | --- | --- | --- | --- | --- | --- | --- | --- | --- | --- | --- |
| 75 (≈ 266 µM) | 37.5 (≈ 133 µM) | 18.8 (≈ 66.5 µM) | 4.68 (≈ 16.6 µM) | 18.8 (≈ 66.5 µM) | 75 (≈ 266 µM) | CC1(C)O[C@H]2O[C@@H]3COB(c4ccsc4)O[C@@H]3[C@H]2O1 | 0 | 7 | 14 | 20 | 10 | 14 | 12 | 16 |
| 37.5 (≈ 136 µM) | 75 (≈ 272 µM) | 18.8 (≈ 67.9 µM) | 18.8 (≈ 67.9 µM) | 37.5 (≈ 136 µM) | 75 (≈ 272 µM) | CC1(C)O[C@H]2O[C@@H]3COB(c4ccccc4)O[C@@H]3[C@H]2O1 | 0 | 6 | 0 | 0 | 0 | 0 | 8 | 12 |
| 75 (≈ 255 µM) | 18.8 (≈ 63.8 µM) | 75 (≈ 255 µM) | 37.5 (≈ 128 µM) | 75 (≈ 255 µM) | 37.5 (≈ 128 µM) | CC1(C)O[C@H]2O[C@@H]3COB(c4ccc(F)cc4)O[C@@H]3[C@H]2O1 | 6 | 8 | 11 | 14 | 7 | 10 | 0 | 6 |
| 75 (≈ 248 µM) | 75 (≈ 248 µM) | 75 (≈ 248 µM) | 150 (≈ 496 µM) | 37.5 (≈ 124 µM) | 150 (≈ 496 µM) | C=Cc1ccc(B2OC[C@H]3O[C@@H]4OC(C)(C)O[C@@H]4[C@H]3O2)cc1 | 6 | 9 | 0 | 0 | 6 | 8 | 9 | 14 |
| 150 (≈ 490 µM) | 150 (≈ 490 µM) | 150 (≈ 490 µM) | 150 (≈ 490 µM) | 150 (≈ 490 µM) | 75 (≈ 245 µM) | COc1ccc(B2OC[C@H]3O[C@@H]4OC(C)(C)O[C@@H]4[C@H]3O2)cc1 | 0 | 0 | 7 | 10 | 0 | 0 | 0 | 0 |
| 150 (≈ 517 µM) | 150 (≈ 517 µM) | 150 (≈ 517 µM) | 150 (≈ 517 µM) | 150 (≈ 517 µM) | 150 (≈ 517 µM) | Cc1ccc(B2OC[C@H]3O[C@@H]4OC(C)(C)O[C@@H]4[C@H]3O2)cc1 | 0 | 0 | 0 | 6 | 0 | 0 | 0 | 0 |
| 18.8 (≈ 61.7 µM) | 9.38 (≈ 30.8 µM) | 18.8 (≈ 61.7 µM) | 4.68 (≈ 15.4 µM) | 37.5 (≈ 123 µM) | 4.68 (≈ 15.4 µM) | CC1(C)O[C@H]2O[C@@H]3COB(c4ccc(C=O)cc4)O[C@@H]3[C@H]2O1 | 12 | 14 | 13 | 17 | 14 | 19 | 6 | 8 |
| 2.34 (≈ 7.29 µM) | 4.68 (≈ 14.6 µM) | 9.38 (≈ 29.2 µM) | 9.38 (≈ 29.2 µM) | 18.8 (≈ 58.4 µM) | 4.68 (≈ 14.6 µM) | CC1(C)O[C@H]2O[C@@H]3COB(c4cccc([N+](=O)[O-])c4)O[C@@H]3[C@H]2O1 | 13 | 18 | 16 | 20 | 11 | 16 | 14 | 18 |
| 75 (≈ 266 µM) | 150 (≈ 532 µM) | 37.5 (≈ 133 µM) | 150 (≈ 532 µM) | 75 (≈ 266 µM) | 150 (≈ 532 µM) | CC1(C)O[C@H]2O[C@@H]3COB(c4cccs4)O[C@@H]3[C@H]2O1 | 0 | 6 | 9 | 13 | 12 | 17 | 9 | 11 |
| 150 (≈ 460 µM) | 150 (≈ 460 µM) | 75 (≈ 230 µM) | 150 (≈ 460 µM) | 150 (≈ 460 µM) | 150 (≈ 460 µM) | CC1(C)O[C@H]2O[C@@H]3COB(c4ccc5ccccc5c4)O[C@@H]3[C@H]2O1 | 6 | 9 | 13 | 16 | 7 | 11 | 0 | 4 |
|  |  |  |  |  |  | C[C@@H]1[C@H](O)[C@@H](C)/C=C/C=C/C=C/C=C/C=C/C=C/C=C/[C@H](O[C@@H]2O[C@H](C)[C@@H](O)[C@H](N)[C@@H]2O)C[C@@H]2O[C@](O)(C[C@@H](O)C[C@@H](O)[C@H](O)CC[C@@H](O)C[C@@H](O)CC(=O)O[C@H]1C)C[C@H](O)[C@H]2C(=O)O [AMPHOTERICIN B] | 23.5 |  | 21 |  | 22 |  | 25 |  |
| 1.56 (≈ 4.67 µM) | 1.56 (≈ 4.67 µM) | 3.12 (≈ 9.35 µM) | 12.5 (≈ 37.4 µM) | 12.5 (≈ 37.4 µM) | 6.25 (≈ 18.7 µM) | CC1(C)S[C@@H]2[C@H](NC(=O)Cc3ccccc3)C(=O)N2[C@H]1C(=O)O [PENICILLIN G] |  |  |  |  |  |  |  |  |

| Structure (SMILES) | MIC (Bacillus subtilis) [µg/mL] | MIC (Staphylococcus aureus) [µg/mL] | MIC [1] [µg/mL] | MIC (Escherichia coli) [µg/mL] | MIC (Pseudomonas aeruginosa) [µg/mL] | MIC (Klebsiella pneumoniae) [µg/mL] | zone of inhibition at 100 µg/disc (Candida albicans [2]) [mm] | zone of inhibition at 150 µg/disc (Candida albicans [3]) [mm] | zone of inhibition at 100 µg/disc (Diutina rugosa [4]) [mm] | zone of inhibition at 150 µg/disc (Diutina rugosa [5]) [mm] | zone of inhibition at 100 µg/disc (Saccharomyces cerevisiae [6]) [mm] | zone of inhibition at 150 µg/disc (Saccharomyces cerevisiae [7]) [mm] | zone of inhibition at 100 µg/disc (Aspergillus niger [8]) [mm] | zone of inhibition at 150 µg/disc (Aspergillus niger [9]) [mm] |
| --- | --- | --- | --- | --- | --- | --- | --- | --- | --- | --- | --- | --- | --- | --- |
| CN[C@@H]1[C@H](O[C@H]2[C@H](O[C@H]3[C@H](O)[C@@H](O)[C@H](N=C(N)N)[C@@H](O)[C@@H]3N=C(N)N)O[C@@H](C)[C@]2(O)C=O)O[C@@H](CO)[C@H](O)[C@H]1O [STREPTOMYCIN] | 6.25 (≈ 10.7 µM) | 6.25 (≈ 10.7 µM) | 3.12 (≈ 5.37 µM) | 6.25 (≈ 10.7 µM) | 1.56 (≈ 2.69 µM) | 3.12 (≈ 5.37 µM) |  |  |  |  |  |  |  |  |
